Calls of active or inactive are those of the source. No cut-off for these calls is given here.
Legend:
[1] = molecular target: Calcium/calmodulin-dependent protein kinase type IV (Homo sapiens) (UniProt Q16566); assay: Inhibition of human CaMK4 assessed as residual activity at 1 uM relative to control
[2] = tested on: MCF7; assay: Induction of apoptosis in human MCF7 cells assessed as PARP cleavage at 1 uM after 24 hrs by Western blot analysis; format: functional, cell-based
How it was run: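 Cells were lysed in urea lysis buffer (6 M urea, NaF, Na3VO4, protease inhibitors). 20–40 µg protein was run on 10% SDS-PAGE and detected by ECL. Primary antibodies (pAkt S473, PARP, β-actin loading control) were used at 1:1000 overnight at 4 °C. DMSO was the vehicle control. For the pAkt blots, cells were treated for 2 h with Ly294002 as positive control.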

[3] = molecular target: Mitogen-activated protein kinase 10 (Homo sapiens) (UniProt P53779); assay: Inhibition of human JNK3 assessed as residual activity at 1 uM relative to control
[4] = molecular target: Protein-tyrosine kinase 6 (Homo sapiens) (UniProt Q13882); assay: Inhibition of human BRK assessed as residual activity at 1 uM relative to control
[5] = molecular target: Serine/threonine-protein kinase PAK 3 (Homo sapiens) (UniProt O75914); assay: Inhibition of human PAK3 assessed as residual activity at 1 uM relative to control
[6] = tested on: MDA-MB-468; assay: Antiproliferative activity against human MDA-MB-468 cells after 3 days by sulforhodamine B assay; format: functional; conditions: MDA-MB-468, 72 h
How it was run: (§1)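 Tested in the NCI 60 cell line panel. GI50 is the concentration giving 50% inhibition of cell growth, and values are the mean of two series of tests.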

[7] = molecular target: CDK2/Cyclin A2 (Homo sapiens) (UniProt P24941+P20248); assay: Inhibition of CDK2/CycA (unknown origin) assessed as residual activity at 1 uM relative to control; format: protein-complex assay
[8] = tested on: MCF7; assay: Cell cycle arrest in human MCF7 cells assessed as accumulation at sub-G1 phase at 0.5 uM after 24 hrs using propidium iodide staining by FACS analysis (reference value: 0.17%); format: functional
[9] = molecular target: Vascular endothelial growth factor receptor 2 (Homo sapiens) (UniProt P35968); assay: Inhibition of VEGF-R2 (unknown origin) assessed as residual activity at 10 uM relative to control
[10] = molecular target: Aurora kinase C (Homo sapiens) (UniProt Q9UQB9); assay: Inhibition of Aurora-C (unknown origin) assessed as residual activity at 1 uM relative to control
[11] = tested on: MDA-MB-231; assay: Antiproliferative activity against human MDA-MB-231 cells after 3 days by sulforhodamine B assay; format: functional; conditions: MDA-MB-231, 72 h; how it was run: as §1
[12] = molecular target: Rho-associated protein kinase 2 (Homo sapiens) (UniProt O75116); assay: Inhibition of human ROCK-2 assessed as residual activity at 1 uM relative to control
[13] = molecular target: Serine/threonine-protein kinase PAK 4 (Homo sapiens) (UniProt O96013); assay: Inhibition of human PAK4 assessed as residual activity at 1 uM relative to control
[14] = molecular target: Cyclin-dependent kinase 4/cyclin D1 (Homo sapiens) (UniProt P11802+P24385); assay: Inhibition of CDK4/CycD1 (unknown origin) assessed as residual activity at 1 uM relative to control; format: protein-complex assay
[15] = molecular target: Mitogen-activated protein kinase 1 (Homo sapiens) (UniProt P28482); assay: Inhibition of human MAPK1 assessed as residual activity at 1 uM relative to control
[16] = molecular target: Casein kinase II (Homo sapiens) (UniProt P67870+P68400+P19784); assay: Inhibition of CK2-mediated Wnt signaling in human MCF7 cells assessed as reduction of beta-catenin level at 1 uM after 15 mins by Western blot analysis; format: cell-based
How it was run: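 MCF7 cells were grown at 37 °C and 5% CO2 in DMEM with 10% heat-inactivated FBS and penicillin/streptomycin. Cells were exposed to 1 µM for the indicated times, with DMSO as the untreated control. Extracts were made in urea lysis buffer, and 20–40 µg protein was run on 10% SDS–PAGE. Blots were probed with primary antibodies (1:1000, overnight, 4 °C) and read by ECL, with β-actin as loading control.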

[17] = molecular target: Dual specificity protein kinase CLK3 (Homo sapiens) (UniProt P49761); assay: Inhibition of human CLK3 assessed as residual activity at 1 uM relative to control
[18] = molecular target: Casein kinase I isoform gamma-2 (Homo sapiens) (UniProt P78368); assay: Inhibition of human CK1gamma2 assessed as residual activity at 1 uM relative to control
[19] = tested on: OVCAR-3; assay: Antiproliferative activity against human OVCAR3 cells after 3 days by sulforhodamine B assay; format: functional; conditions: OVCAR-3, 72 h; how it was run: as §1
[20] = molecular target: Casein kinase I isoform gamma-3 (Homo sapiens) (UniProt Q9Y6M4); assay: Inhibition of human CK1gamma3 assessed as residual activity at 1 uM relative to control
[21] = molecular target: Serine/threonine-protein kinase 24 (Homo sapiens) (UniProt Q9Y6E0); assay: Inhibition of human MST3 assessed as residual activity at 1 uM relative to control
[22] = molecular target: Vascular endothelial growth factor receptor 2 (Homo sapiens) (UniProt P35968); assay: Inhibition of VEGF-R2 (unknown origin) assessed as residual activity at 1 uM relative to control

Sequence of Vascular endothelial growth factor receptor 2 (Homo sapiens) (P35968 whole entry): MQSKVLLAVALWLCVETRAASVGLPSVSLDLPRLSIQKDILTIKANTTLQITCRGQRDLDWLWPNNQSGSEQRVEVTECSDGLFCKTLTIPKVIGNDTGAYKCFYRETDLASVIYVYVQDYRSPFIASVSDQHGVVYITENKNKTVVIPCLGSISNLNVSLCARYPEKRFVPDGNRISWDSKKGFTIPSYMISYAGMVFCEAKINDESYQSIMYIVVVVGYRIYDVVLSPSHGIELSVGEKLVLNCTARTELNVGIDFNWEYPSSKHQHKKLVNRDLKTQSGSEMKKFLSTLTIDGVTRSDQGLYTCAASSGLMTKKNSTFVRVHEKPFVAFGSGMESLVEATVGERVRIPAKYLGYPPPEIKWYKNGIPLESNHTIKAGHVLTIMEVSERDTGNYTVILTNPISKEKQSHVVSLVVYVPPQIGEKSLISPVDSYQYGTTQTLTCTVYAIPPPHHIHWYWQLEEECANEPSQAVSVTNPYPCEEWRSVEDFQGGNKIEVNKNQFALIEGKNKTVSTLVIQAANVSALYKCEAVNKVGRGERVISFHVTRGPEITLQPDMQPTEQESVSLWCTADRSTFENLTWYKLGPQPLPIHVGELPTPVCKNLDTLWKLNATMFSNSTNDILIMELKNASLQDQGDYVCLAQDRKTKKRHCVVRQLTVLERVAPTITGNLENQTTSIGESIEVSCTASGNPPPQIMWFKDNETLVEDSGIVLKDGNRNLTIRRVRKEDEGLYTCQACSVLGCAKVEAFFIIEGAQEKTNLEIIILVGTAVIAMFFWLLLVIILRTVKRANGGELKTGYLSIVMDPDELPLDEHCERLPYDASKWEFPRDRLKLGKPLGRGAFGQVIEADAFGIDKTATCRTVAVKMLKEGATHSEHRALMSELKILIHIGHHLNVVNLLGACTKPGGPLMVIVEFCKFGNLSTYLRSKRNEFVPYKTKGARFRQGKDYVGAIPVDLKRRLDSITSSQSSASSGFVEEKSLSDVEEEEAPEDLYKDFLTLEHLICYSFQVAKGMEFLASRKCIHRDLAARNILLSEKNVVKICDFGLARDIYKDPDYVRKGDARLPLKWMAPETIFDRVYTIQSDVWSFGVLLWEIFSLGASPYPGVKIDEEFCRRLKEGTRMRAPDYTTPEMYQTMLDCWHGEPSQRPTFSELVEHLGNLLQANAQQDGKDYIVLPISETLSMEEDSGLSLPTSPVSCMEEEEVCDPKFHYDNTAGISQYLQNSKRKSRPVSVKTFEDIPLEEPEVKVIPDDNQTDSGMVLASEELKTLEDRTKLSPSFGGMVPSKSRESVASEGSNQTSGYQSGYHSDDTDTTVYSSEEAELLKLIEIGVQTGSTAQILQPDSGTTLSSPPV
Sequence of Mitogen-activated protein kinase 1 (Homo sapiens) (P28482 whole entry): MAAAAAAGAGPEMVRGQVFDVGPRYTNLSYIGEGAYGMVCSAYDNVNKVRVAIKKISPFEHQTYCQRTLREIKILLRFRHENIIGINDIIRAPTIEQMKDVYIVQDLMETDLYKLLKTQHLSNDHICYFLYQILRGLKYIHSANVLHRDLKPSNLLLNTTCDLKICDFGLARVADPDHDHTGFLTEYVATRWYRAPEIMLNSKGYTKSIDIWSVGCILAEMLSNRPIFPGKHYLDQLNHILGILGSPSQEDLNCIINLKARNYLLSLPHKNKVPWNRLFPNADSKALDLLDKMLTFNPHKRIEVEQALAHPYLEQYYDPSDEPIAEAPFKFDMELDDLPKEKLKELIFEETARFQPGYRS
Sequence of Protein-tyrosine kinase 6 (Homo sapiens) (Q13882 whole entry, looked up): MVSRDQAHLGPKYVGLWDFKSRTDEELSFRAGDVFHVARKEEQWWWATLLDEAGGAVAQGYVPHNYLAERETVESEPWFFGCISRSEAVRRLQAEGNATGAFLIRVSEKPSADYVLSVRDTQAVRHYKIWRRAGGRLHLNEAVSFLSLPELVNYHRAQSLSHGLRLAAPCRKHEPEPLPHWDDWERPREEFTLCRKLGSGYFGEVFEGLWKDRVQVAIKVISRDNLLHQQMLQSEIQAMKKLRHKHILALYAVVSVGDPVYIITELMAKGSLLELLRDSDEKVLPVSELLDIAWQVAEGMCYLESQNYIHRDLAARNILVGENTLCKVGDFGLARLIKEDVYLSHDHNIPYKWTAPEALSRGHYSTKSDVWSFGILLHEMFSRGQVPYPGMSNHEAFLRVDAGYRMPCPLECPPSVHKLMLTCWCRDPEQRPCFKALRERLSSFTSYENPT
Sequence of Serine/threonine-protein kinase 24 (Homo sapiens) (Q9Y6E0 whole entry, looked up): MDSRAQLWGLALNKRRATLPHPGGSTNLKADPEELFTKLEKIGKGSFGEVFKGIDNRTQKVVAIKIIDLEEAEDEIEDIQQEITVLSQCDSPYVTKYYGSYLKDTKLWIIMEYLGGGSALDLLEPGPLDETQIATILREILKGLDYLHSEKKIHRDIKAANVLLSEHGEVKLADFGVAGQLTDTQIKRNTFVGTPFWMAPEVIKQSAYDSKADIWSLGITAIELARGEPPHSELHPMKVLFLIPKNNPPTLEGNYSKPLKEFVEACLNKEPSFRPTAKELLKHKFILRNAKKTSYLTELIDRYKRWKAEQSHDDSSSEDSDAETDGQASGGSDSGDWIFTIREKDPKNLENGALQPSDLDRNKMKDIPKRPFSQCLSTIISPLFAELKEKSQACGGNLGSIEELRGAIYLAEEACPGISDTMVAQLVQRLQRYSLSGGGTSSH
Sequence of Casein kinase I isoform gamma-3 (Homo sapiens) (Q9Y6M4 whole entry, looked up, canonical isoform): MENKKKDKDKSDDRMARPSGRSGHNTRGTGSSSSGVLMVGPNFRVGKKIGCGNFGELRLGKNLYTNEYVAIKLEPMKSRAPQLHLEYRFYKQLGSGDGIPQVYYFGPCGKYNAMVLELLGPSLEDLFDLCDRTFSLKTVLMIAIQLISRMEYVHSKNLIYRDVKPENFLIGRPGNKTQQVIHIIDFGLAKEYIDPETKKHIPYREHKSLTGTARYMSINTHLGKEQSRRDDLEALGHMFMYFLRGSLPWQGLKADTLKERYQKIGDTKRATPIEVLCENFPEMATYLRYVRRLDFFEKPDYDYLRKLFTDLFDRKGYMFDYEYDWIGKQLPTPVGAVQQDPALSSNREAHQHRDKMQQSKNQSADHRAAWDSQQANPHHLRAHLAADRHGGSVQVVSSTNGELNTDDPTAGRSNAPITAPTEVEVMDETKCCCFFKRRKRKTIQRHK
Sequence of Casein kinase I isoform gamma-2 (Homo sapiens) (P78368 whole entry, looked up, canonical isoform): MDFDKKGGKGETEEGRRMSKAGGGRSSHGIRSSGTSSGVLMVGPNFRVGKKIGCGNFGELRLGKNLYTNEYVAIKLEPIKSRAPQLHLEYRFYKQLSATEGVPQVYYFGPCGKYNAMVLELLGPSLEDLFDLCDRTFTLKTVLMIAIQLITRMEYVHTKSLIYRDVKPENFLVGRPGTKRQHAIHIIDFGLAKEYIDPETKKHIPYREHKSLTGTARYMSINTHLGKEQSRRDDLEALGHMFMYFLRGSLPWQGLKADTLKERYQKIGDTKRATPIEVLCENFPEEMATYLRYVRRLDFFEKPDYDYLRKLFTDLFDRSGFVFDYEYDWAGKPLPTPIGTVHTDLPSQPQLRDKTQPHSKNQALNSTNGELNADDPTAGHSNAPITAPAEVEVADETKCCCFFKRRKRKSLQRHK
Sequence of Serine/threonine-protein kinase PAK 4 (Homo sapiens) (O96013 whole entry, looked up): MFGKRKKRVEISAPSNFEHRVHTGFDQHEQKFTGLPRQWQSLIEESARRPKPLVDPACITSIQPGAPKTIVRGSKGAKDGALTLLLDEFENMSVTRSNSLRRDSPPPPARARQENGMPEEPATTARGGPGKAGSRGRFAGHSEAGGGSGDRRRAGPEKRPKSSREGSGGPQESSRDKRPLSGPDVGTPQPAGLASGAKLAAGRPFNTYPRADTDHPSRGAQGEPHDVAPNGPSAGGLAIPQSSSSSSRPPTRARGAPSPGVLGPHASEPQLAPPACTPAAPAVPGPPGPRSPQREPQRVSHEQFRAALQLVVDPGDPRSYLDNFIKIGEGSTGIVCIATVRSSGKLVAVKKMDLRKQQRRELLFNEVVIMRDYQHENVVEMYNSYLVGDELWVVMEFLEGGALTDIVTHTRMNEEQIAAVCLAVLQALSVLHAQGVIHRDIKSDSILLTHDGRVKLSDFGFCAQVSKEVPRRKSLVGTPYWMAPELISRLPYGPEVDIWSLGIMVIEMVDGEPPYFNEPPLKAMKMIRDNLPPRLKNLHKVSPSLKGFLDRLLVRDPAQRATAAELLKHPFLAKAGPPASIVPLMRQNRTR
Sequence of Serine/threonine-protein kinase PAK 3 (Homo sapiens) (O75914 whole entry, looked up): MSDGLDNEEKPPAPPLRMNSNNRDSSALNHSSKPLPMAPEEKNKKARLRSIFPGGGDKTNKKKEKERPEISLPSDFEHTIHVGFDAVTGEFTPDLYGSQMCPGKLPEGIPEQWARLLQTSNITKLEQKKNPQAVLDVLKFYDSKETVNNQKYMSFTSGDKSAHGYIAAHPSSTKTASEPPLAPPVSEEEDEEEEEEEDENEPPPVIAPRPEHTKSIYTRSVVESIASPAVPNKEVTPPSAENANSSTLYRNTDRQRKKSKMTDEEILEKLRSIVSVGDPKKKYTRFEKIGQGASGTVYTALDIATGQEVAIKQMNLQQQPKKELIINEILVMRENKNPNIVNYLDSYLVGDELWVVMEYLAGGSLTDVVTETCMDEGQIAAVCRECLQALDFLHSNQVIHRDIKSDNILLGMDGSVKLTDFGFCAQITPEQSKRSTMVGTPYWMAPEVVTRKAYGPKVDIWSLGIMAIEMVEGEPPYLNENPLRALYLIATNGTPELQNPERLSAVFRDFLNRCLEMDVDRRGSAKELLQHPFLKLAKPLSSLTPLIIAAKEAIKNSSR
Sequence of Aurora kinase C (Homo sapiens) (Q9UQB9 whole entry): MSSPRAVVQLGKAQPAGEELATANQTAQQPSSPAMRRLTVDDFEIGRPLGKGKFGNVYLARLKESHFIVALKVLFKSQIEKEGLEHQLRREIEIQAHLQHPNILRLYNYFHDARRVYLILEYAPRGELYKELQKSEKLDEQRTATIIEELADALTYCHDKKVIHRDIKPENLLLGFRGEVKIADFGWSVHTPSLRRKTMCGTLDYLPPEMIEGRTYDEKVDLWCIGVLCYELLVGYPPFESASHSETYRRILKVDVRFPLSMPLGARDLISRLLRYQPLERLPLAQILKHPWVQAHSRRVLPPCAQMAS

Activity [1]: 100% | Activity [3]: 120% | Activity [4]: 102% | Activity [5]: 111% | GI50 [6]: 1140 nM | Activity [7]: 116% | Activity [9]: 102% | Activity [10]: 89% | GI50 [11]: 1700 nM | Activity [12]: 114% | Activity [13]: 108% | Activity [14]: 100% | Activity [15]: 96% | inhibition [16]: Active | Activity [17]: 86% | Activity [18]: 114% | GI50 [19]: 289 nM | Activity [20]: 37% | Activity [21]: 113% | Activity [22]: 93%
SMILES: O=C1Nc2ncccc2/C1=C1/Nc2ncccc2C1=O
Activity [2]: Active | Activity [8]: 0.37%

Reference: ChEMBL document CHEMBL3098105, “7,7'-Diazaindirubin--a small molecule inhibitor of casein kinase 2 in vitro and in cells” (Bioorg Med Chem, 2014)
